SENP8 block-1 – blocks human SENP8 cleavage of Nedd8 substrate; Q96LD8; recombinant SENP8, Nedd8 substrate fluorescence; inhibition, % at 20 µM; hit rate 0.64% among 360,000; AID 602440; in the data active = inhibition mostly above about 40%, no sharp cut-off; inactive = mostly below about 27%
Target sequence (Q96LD8 whole entry, looked up): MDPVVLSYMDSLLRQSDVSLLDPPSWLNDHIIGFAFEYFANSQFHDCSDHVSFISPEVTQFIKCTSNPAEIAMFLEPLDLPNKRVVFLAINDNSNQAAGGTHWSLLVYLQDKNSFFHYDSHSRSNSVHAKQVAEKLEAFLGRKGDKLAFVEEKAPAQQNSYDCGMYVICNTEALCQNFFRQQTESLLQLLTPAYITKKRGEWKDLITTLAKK
HSP90 refold inh – blocks HSP90-mediated luciferase refolding in reticulocyte lysate. Rabbit reticulocyte lysate, luciferase refolding luminescence, 3 h. inhibition, % at 5.6 µM. hit rate 0.91% among 290,000;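 active = inhibition above the screen-wide mean plus 3 SD, computed separately per campaign, cut at about 16% in these data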;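 note: 0% = DMSO wells and 100% = 60 µM geldanamycin wells; inhibitors lower the luminescence because luciferase stays unfolded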
SENP6 inh – blocks the human protease SENP6. Q9GZR1. Recombinant SENP6 catalytic domain, aminoluciferin luminescence. inhibition, % at 10 µM. hit rate 1.8% among 330,000;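 active = inhibition above about 50% at the single tested dose, limit read from the data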;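 note: plate controls were DMSO wells with enzyme for no effect and DMSO wells lacking enzyme for full effect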
SENP7 inh – blocks the human protease SENP7; inhibition, % at 5 µM; recombinant SENP7, Z-RLRGG-aminoluciferin luminescence, 40 min; hit rate 1.5% among 330,000; AID 434973;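 active = inhibition above about 50% at the single test dose, limit read from the data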;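 note: plate controls were DMSO with enzyme for no effect and no enzyme buffer wells for full effect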
Target sequence (Q9BQF6 706-1050 limits assumed): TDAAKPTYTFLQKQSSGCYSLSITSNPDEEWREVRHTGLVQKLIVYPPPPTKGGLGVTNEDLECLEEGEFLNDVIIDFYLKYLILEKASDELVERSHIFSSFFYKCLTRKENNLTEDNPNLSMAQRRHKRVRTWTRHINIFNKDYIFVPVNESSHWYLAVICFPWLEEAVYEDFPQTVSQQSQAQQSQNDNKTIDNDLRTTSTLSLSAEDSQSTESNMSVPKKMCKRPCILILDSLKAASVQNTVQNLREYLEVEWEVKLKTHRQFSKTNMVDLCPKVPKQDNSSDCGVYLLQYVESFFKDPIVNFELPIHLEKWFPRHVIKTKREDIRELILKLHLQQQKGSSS
SENP1 inh – blocks the human SENP1 SUMO protease catalytic domain | Q9P0U3 | recombinant SENP1 catalytic domain, CyPet-SUMO1-YPet FRET cleavage | inhibition, % at 10 µM | hit rate 0.21% among 360,000 | AID 624204;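 active = inhibition at least 30% at 10 µM, raw YFP signal under a set limit, fluorescence ratio 0.5 to 1.5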;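 note: 0% = enzyme with DMSO and 100% = no enzyme wells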
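Material: hSENP1 catalytic domain, recombinant; medium: Tris pH 8 with BME, BSA, NP40 and catalase; compound: single concentration of 10 µM compound, 0.5% DMSO final; technique: FRET read of cyan and yellow fluorescence; timing: 50 min enzyme reaction, room temperature, light-protected; reagent: SFCypet-SUMO1-SFYpet substrate at 25 nM; control set: no-enzyme low, enzyme-DMSO high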
SENP8 block-2 – inhibitors of human SENP8 protease; AID 2540; Q96LD8; hit rate 1.2% among 330,000; purified SENP8, Z-RLRGG-aminoluciferin cleavage, luminescence; inhibition, % at 10 µM; in the data active = inhibition above about 50%
SENP8 conf – human SENP8 inhibition, confirmed. hit rate 40% among 6,200. AID 488912. Recombinant SENP8, Z-RLRGG-aminoluciferin luminescence, 60 min. inhibition, % at 12.5 µM. shares compounds with SENP7 inh;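 active = mean inhibition across replicates above about 50%, limit read from the data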
SENP6 confirm – human SENP6 inhibition, confirmed. shares compounds with SENP7 inh. recombinant SENP6, Z-RLRGG-aminoluciferin luminescence. inhibition, % at 12.5 µM. hit rate 58% among 6,200
SENP7 confirm – human SENP7 inhibition, confirmed | shares compounds with SENP7 inh | recombinant SENP7, Z-RLRGG-aminoluciferin luminescence, 40 min | inhibition, % at 12.5 µM | hit rate 69% among 6,200 | AID 488917
Casp3 select – caspase-3 inhibition (SENP selectivity assay); shares compounds with SENP7 inh; AID 488918; hit rate 60% among 6,200; purified caspase-3, Z-DEVD-aminoluciferin luminescence, 60 min; inhibition, % at 12.5 µM;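 active = mean inhibition above about 50%, limit read from the data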;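 note: plate controls were enzyme with DMSO for no effect and wells without caspase-3 for full effect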
SENP luc ctr – luminescence interference (SENP counter-screen) | shares compounds with SENP7 inh | Pre-incubated SENP8/Z-RLRGG-aminoluciferin, luciferase luminescence interference | inhibition, % at 12.5 µM | hit rate 39% among 6,200;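 active = mean inhibition above about 50% when retested at one dose, limit read from the data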;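 note: plate controls were DMSO wells with completed reaction for no effect and substrate without enzyme for full effect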
* hit, by the source's call; i = inactive; · = not tested or not shown. Only some compounds are listed: those with a hit (about 2.9% of all), similar ones and a draw of the others.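 Rule for the calls, unless noted: active = mean inhibition above about 50% in the one-dose retest (limit read from the data); inactive = the rest.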

SMILES | SENP8 block-1 | HSP90 refold inh | SENP6 inh | SENP7 inh | SENP1 inh | SENP8 block-2 | SENP8 conf | SENP6 confirm | SENP7 confirm | Casp3 select | SENP luc ctr
Cc1cc[n+](C2=C([O-])c3ccccc3C(=O)/C2=N\S(=O)(=O)c2cccs2)cc1C | 29 | 8 | 60* | 16 | 1 | 39 | 18 | 30 | 11 | 1 | 3
CCOc1cc(/C=N/NC(N)=O)cc(Br)c1OCc1ccccc1F | 7 | -1 | -7 | -2 | 2 | -8 | · | · | · | · | ·
Cc1ccsc1C(=O)Nc1nccs1 | 2 | -2 | 64* | 63* | -4 | 51* | 58* | 57* | 86* | 86* | 52*
O=S(=O)(/N=C(/Nc1ccccc1F)c1ccccc1)c1ccccc1 | 10 | 4 | -3 | 2 | 0 | -4 | · | · | · | · | ·
COc1cc(OC)cc(C(=O)NNC(=O)CCc2nc3ccccc3c(=O)[nH]2)c1 | 8 | · | 12 | 5 | -2 | 3 | · | · | · | · | ·
Cc1ccc(Nc2nnc(SCC(=O)NCCN3C(=O)CSC3=O)s2)cc1C | 8 | 4 | 25 | 53* | 1 | 46 | 51* | 46 | 78* | 64* | 55*
CSc1ncccc1C(=O)OCc1ccc(COC(=O)c2cccnc2SC)cc1 | · | 0 | · | · | · | · | · | · | · | · | ·
CC(NC(=O)CN1c2cccc3cccc(c23)S1(=O)=O)c1ccc(S(N)(=O)=O)cc1 (stereo not drawn) | -424 | · | -12 | 13 | 0 | -14 | · | · | · | · | ·
Cc1ccc(-n2nc3ccc(N)cc3n2)c(C)c1 | -313 | 1 | 78* | 43 | -117 | 65* | 4 | 20 | 29 | 12 | 12
CC(=O)Nc1ccc(-c2csc(-c3cccnc3)n2)cc1 | -264 | 7 | 41 | 51* | -1 | 27 | 24 | 48 | 84* | 62* | 12
COc1ccc(OC)c(-n2c(N)c(C(=O)NCC3CCCO3)c3nc4ccccc4nc32)c1 (stereo not drawn) | -478 | -2 | · | · | -32 | · | · | · | · | · | ·
COc1cc(O)c2c(c1)OC(C)(C)CC2=O | 26 | 0 | -5 | -6 | -4 | 2 | · | · | · | · | ·
Nc1nc2ccccc2[nH]1 | 17 | 1 | -17 | -1 | -5 | 3 | · | · | · | · | ·
N/C(=N\OC(=O)/C=C/c1ccc(Br)cc1)c1ccccn1 | 10 | 10 | 57* | 53* | 2 | 0 | 13 | 11 | 33 | 45 | 22
NC(=O)c1ccsc1NC(=O)c1ccc(N2CCCC2=O)cc1 | -286 | 12 | 90* | 89* | -12 | 87* | 92* | 91* | 100* | 94* | 12
O=C(O)CSCC(=O)Nc1ccc(-c2nc3ccccc3s2)cc1 | -439 | 13 | 94* | 92* | -22 | 92* | 96* | 96* | 101* | 96* | 96*
COc1ccc(C(C)(C)C)cc1NC(=O)CNc1cccc2ccccc12 | -331 | 5 | 77* | 25 | -21 | 48 | 12 | 10 | 9 | 4 | 2
Cc1cc(NC(=O)CCC(=O)N(Cc2ccco2)C2(C(=O)NC3CCCCC3)CCCC(C)C2)no1 (stereo not drawn) | 0 | 0 | -15 | -3 | 2 | -4 | · | · | · | · | ·
Cc1nc2cc(NC(=O)c3ccc(Br)s3)ccc2s1 | 13 | 0 | 70* | 70* | 1 | 46 | 22 | 51* | 91* | 48 | 0
CCC(=O)N(C)C[C@H]1Oc2ncc(C#Cc3ccncc3)cc2C(=O)N([C@@H](C)CO)C[C@@H]1C | 10 | · | · | · | -1 | · | · | · | · | · | ·
Cc1nc(-c2ccc(NC(=O)/C=C\C(=O)O)cc2)cs1 | 16 | 0 | -18 | -6 | 2 | 9 | · | · | · | · | ·
O=c1sc2ccccc2c(N2CCOCC2)c1[N+](=O)[O-] | 6 | 8 | 57* | -1 | 2 | 22 | 16 | 6 | 50* | 70* | 55*
COc1ccc(C(=O)Nc2ccc(C(=O)c3ccccc3)cc2)cc1 | 15 | · | -16 | 0 | 1 | 1 | · | · | · | · | ·
N#CCSc1nc2ccccc2o1 | 7 | -2 | -17 | 8 | 3 | -2 | · | · | · | · | ·
O=C(O)c1cccc(NC(=O)c2cccc(S(=O)(=O)N3CCc4ccccc43)c2)c1 | 4 | 0 | 54* | 0 | 0 | 22 | 41 | 37 | 70* | 3 | 43
SMILES | SENP8 block-1 | HSP90 refold inh | SENP6 inh | SENP7 inh | SENP1 inh | SENP8 block-2 | SENP8 conf | SENP6 confirm | SENP7 confirm | Casp3 select | SENP luc ctr
CC1(C)CC(=O)C(C=NCCN2CCN(C(=O)c3ccc(Br)cc3)CC2)=C(O)C1 | 21 | 3 | -1 | -5 | -1 | -8 | · | · | · | · | ·
COc1ccc2cc1Oc1ccc(cc1)C[C@H]1c3cc(c(OC)cc3CCN1C)Oc1c(OC)c(OC)cc3c1[C@@H](C2)N(C)CC3 | 76* | · | 58* | 27 | -2 | 34 | 10 | 2 | 0 | 5 | 0
CC1CCCN(CCCNC(=O)c2coc3nc4ccccc4nc23)C1 (stereo not drawn) | -403 | 1 | 81* | 51* | -12 | 59* | 73* | 66* | 86* | 89* | 75*
OC[C@@H]1CN(CCc2ccccc2)C[C@H](n2cnc3c(NCc4ccc(F)cc4)ncnc32)O1 | 7 | · | · | · | 0 | · | · | · | · | · | ·
CN(C)c1ccc(C=C2SC(=S)NC2=O)cc1 | 39 | · | · | · | -34 | · | · | · | · | · | ·
COc1cccc(C(=O)Nc2ccc(F)cc2F)c1 | 17 | 3 | -39 | 37 | -1 | -4 | · | · | · | · | ·
O=c1cc(CN2CCN(Cc3ccc(F)cc3)C(CCO)C2)[nH]c2ccccc12 (stereo not drawn) | -8 | -4 | 1 | -1 | -3 | -8 | · | · | · | · | ·
O=C(/C=C/c1ccc(Cl)cc1Cl)NCc1ccncc1 | 7 | 4 | -29 | -9 | 2 | -15 | · | · | · | · | ·
CCOC(=O)c1ccc(N2C(=O)C3CCCN3C2=S)cc1 (stereo not drawn) | 7 | · | -1 | 2 | 0 | 1 | · | · | · | · | ·
CCc1nnc(NC(=O)c2ccc(-c3ccccc3Cl)o2)s1 | -228 | 1 | 33 | 68* | -1 | 10 | 5 | 3 | 1 | 9 | -3
CN(Cc1ccc(OC(F)F)cc1)C(=O)/C=C/c1ccc(S(=O)(=O)N2CCOCC2)cc1 | 7 | · | -13 | 0 | 0 | 5 | · | · | · | · | ·
Cc1ccc2sc(-c3ccc(NC(=O)/C=C\C(=O)O)cc3)nc2c1 | -453 | 10 | 72* | 18 | -68 | 55* | -13 | 4 | 6 | 9 | 15
COc1ccc(-c2csc(C(O)c3ccc(F)c(OC)c3)n2)cc1 (stereo not drawn) | 13 | · | · | · | 3 | · | · | · | · | · | ·
O=C(O)c1ccc(-c2noc(-c3cccc(F)c3)n2)cc1 | 8 | · | 97* | 96* | -1 | 95* | 98* | 99* | 101* | 97* | 95*
